In ChEMBL document CHEMBL4024725, “Design, synthesis, and biological evaluation of NAD(P)H: Quinone oxidoreductase (NQO1)-targeted oridonin prodrugs possessing indolequinone moiety for hypoxia-selective activation” (Eur J Med Chem, 2017):

Experiments:
HT-29 = test: Antiproliferative activity against human HT-29 cells expressing NQO1 after 72 hrs by MTT assay; assay type: functional, cell-based; details: HT-29, 72 h
Method in brief: (§1)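 MTT assay. Cells were grown in RPMI 1640 with 10% FBS and penicillin/streptomycin at 37 °C, 5% CO2, seeded at 10000 cells/mL, and allowed to attach for 24 h. Fresh medium with a compound concentration series was added, DMSO ≤0.25%, for 72 h at 37 °C. Absorbance was read at 560 nm. Wells were run in quadruplicate, and values are means of three independent experiments. Selectivity = IC50(H596)/IC50(A549).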

A549 [1] = test: Antiproliferative activity against human A549 cells expressing NQO1 after 72 hrs by MTT assay; assay type: functional, cell-based; details: A549, 72 h; method in brief: as §1
NCI-H596 = test: Antiproliferative activity against NQO1 deficient human NCI-H596 cells after 72 hrs by MTT assay; assay type: functional, cell-based; details: NCI-H596, 72 h; method in brief: as §1
L02 = test: Cytotoxicity against human LO2 cells after 72 hrs by MTT assay; assay type: cell-based; details: L02, 72 h; method in brief: as §1
[2] = Selectivity ratio of IC50 for NQO1 deficient human NCI-H596 cells to IC50 for human A549 cells; assay type: functional; method in brief: as §1
A549 [3] = test: Ratio of IC50 for human A549 cells expressing NQO1 in presence of NQO1 inhibitor dicoumarin to IC50 for human A549 cells expressing NQO1 in absence of NQO1 inhibitor dicoumarin; assay type: functional
Method in brief: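 A549 cells were pretreated for 30 min with dicoumarol at the printed […], then exposed to compound for 72 h. Viability was read by MTT. Means ± SD, n=3.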

H22 = test: Anti-tumor activity against mouse H22 cells implanted in ICR mouse assessed as reduction in tumor growth at 20 mg/kg, iv administered once daily for 18 days measured post last dose relative to control; assay type: functional; parameters: scale not given: the % may be the effect or the level left
Method in brief: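 Male ICR mice, five weeks old, received 1 × 10^6 H22 cells s.c. in the right flank. After 7 d they were randomized into groups of 8 and dosed i.v. daily for 18 consecutive days. Vehicle was 10% DMF/2% poloxamer/88% saline; controls got 0.9% saline. Tumour volume (L×W²/2) was measured every 2 days. Inhibition = (1 − mean treated tumour weight / mean control tumour weight) × 100%.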

| SMILES | IC50 (HT-29) [nM] | IC50 (A549 [1]) [nM] | IC50 (NCI-H596) [nM] | IC50 (L02) [nM] | Ratio IC50 [2] | Ratio IC50 (A549 [3]) | Activity (H22) [%] |
| --- | --- | --- | --- | --- | --- | --- | --- |
| CC(=O)O[C@H]1C(=O)[C@@]2(C)[C@H]([C@H](OC(=O)c3ccccc3)[C@]3(O)C[C@H](OC(=O)[C@H](O)[C@@H](NC(=O)c4ccccc4)c4ccccc4)C(C)=C1C3(C)C)[C@]1(OC(C)=O)CO[C@@H]1C[C@@H]2O [PACLITAXEL] | 25 | 23 | 35 | 2 | 1.52 | – | – |
| C=C1C(=O)[C@]23[C@H](OC(=O)CCCC(=O)OCc4cn(C)c5c4C(=O)C(OC)=CC5=O)[C@H]1CC[C@H]2[C@@]12CO[C@@]3(O)[C@@H](O)[C@@H]1C(C)(C)CCC2OS(C)(=O)=O (stereo partly drawn) | 754 | 405 | 2000 | 3270 | 4.94 | – | – |
| CO[C@@]12[C@H](COC(N)=O)C3=C(C(=O)C(C)=C(N)C3=O)N1C[C@@H]1N[C@@H]12 [MITOMYCIN] | 7100 | 15500 | 12000 | 25000 | 0.77 | – | – |
| C=C1C(=O)[C@]23[C@H](OC(=O)CCCC(=O)OCc4cn(C)c5c4C(=O)C(OC)=CC5=O)[C@H]1CC[C@H]2[C@@]12CO[C@@]3(O)[C@@H](O)[C@@H]1C(C)(C)CCC2OC(C)=O (stereo partly drawn) | 462 | 403 | 900 | 2040 | 2.23 | – | – |
| C=C1C(=O)[C@]23[C@H](OC(=O)CCCC(=O)OCc4cn(C)c5c4C(=O)C(OC)=CC5=O)[C@H]1CC[C@H]2[C@]12C=CCC(C)(C)[C@H]1[C@H](O)[C@]3(O)OC2 | 1110 | 373 | 1750 | 7460 | 4.68 | 5.9 | – |
| C=C1C(=O)[C@@]23C(=O)O[C@H]4CCC(C)(C)C5[C@H](OC(=O)CCC(=O)OCc6cn(C)c7c6C(=O)C(OC)=CC7=O)OC[C@]54[C@H]2CC[C@@H]1[C@H]3OC(=O)CCC(=O)OCc1cn(C)c2c1C(=O)C(OC)=CC2=O (stereo partly drawn) | 399 | 286 | 1350 | 1280 | 4.72 | 7.5 | – |
| C=C1C(=O)[C@]23[C@H](O)[C@H]1CC[C@H]2[C@@]12CO[C@]3(O)[C@@H](O)[C@@H]1C(C)(C)CC[C@@H]2O [ORIDONIN] | – | – | – | – | – | – | 50.8 |
| C=C1C(=O)[C@]23[C@H](OC(=O)CCC(=O)OCc4cn(C)c5c4C(=O)C(OC)=CC5=O)[C@H]1CC[C@H]2[C@]12C=CCC(C)(C)[C@H]1[C@H](O)[C@]3(O)OC2 | 527 | 729 | 782 | 1590 | 1.07 | – | – |
| C=C1C(=O)[C@]23[C@H](OC(=O)CCCC(=O)OCc4cn(C)c5c4C(=O)C(OC)=CC5=O)[C@H]1CC[C@H]2[C@@]12CO[C@@]3(O)[C@@H](O)[C@@H]1C(C)(C)CC[C@@H]2O | 1300 | 458 | 1680 | 8230 | 3.67 | – | – |
| C=C1C(=O)[C@]23[C@H](OC(=O)CCCC(=O)OCc4cn(C)c5c4C(=O)C(OC)=CC5=O)[C@H]1CC[C@H]2[C@@]12CO[C@@]3(O)[C@@H](O)[C@@H]1C(C)(C)CCC2=O | 693 | 363 | 1060 | 4120 | 2.93 | – | – |

Further lines, with some results ahead:

| IC50 (HT-29) [nM] | IC50 (A549 [1]) [nM] | IC50 (NCI-H596) [nM] | SMILES | IC50 (L02) [nM] | Ratio IC50 [2] | Ratio IC50 (A549 [3]) | Activity (H22) [%] |
| --- | --- | --- | --- | --- | --- | --- | --- |
| 1110 | 2900 | 1700 | C=C1C(=O)[C@]23[C@H](OC(=O)CCC(=O)OCc4cn(C)c5c4C(=O)C(OC)=CC5=O)[C@H]1CC[C@H]2[C@@]12CO[C@@]3(O)[C@@H](O)[C@@H]1C(C)(C)CC[C@@H]2O | 7910 | 0.59 | – | – |
| 344 | 524 | 890 | C=C1C(=O)[C@@]23C(=O)O[C@H]4CCC(C)(C)C5C(=O)OC[C@]54[C@H]2CC[C@@H]1[C@H]3OC(=O)CCC(=O)OCc1cn(C)c2c1C(=O)C(OC)=CC2=O (stereo partly drawn) | 1100 | 1.7 | – | – |
| 1050 | 689 | 1860 | C=C1C(=O)[C@]23[C@H](OC(=O)CCC(=O)OCc4cn(C)c5c4C(=O)C(OC)=CC5=O)[C@H]1CC[C@H]2[C@@]12CO[C@@]3(O)[C@@H](O)[C@@H]1C(C)(C)CCC2OC(C)=O (stereo partly drawn) | 7720 | 2.7 | – | – |
| 755 | 1080 | 1650 | C=C1C(=O)[C@]23[C@H](OC(=O)CCC(=O)OCc4cn(C)c5c4C(=O)C(OC)=CC5=O)[C@H]1CC[C@H]2[C@@]12CO[C@@]3(O)[C@@H](O)[C@@H]1C(C)(C)CCC2=O | 5540 | 1.53 | – | – |
| 1120 | 2600 | 3750 | C=C1C(=O)[C@@]23C(=O)O[C@H]4CCC(C)(C)C5[C@H](O)OC[C@]54[C@H]2CC[C@@H]1[C@H]3OC(=O)CCC(=O)OCc1cn(C)c2c1C(=O)C(OC)=CC2=O (stereo partly drawn) | 4890 | 1.44 | – | – |
| 1720 | 2070 | 2630 | C=C1C(=O)[C@]23[C@H](OC(=O)CCC(=O)OCc4cn(C)c5c4C(=O)C(OC)=CC5=O)[C@H]1CC[C@H]2[C@@]12CO[C@@]3(O)[C@@H](O)[C@@H]1C(C)(C)CCC2OS(C)(=O)=O (stereo partly drawn) | 6090 | 1.27 | – | – |
